Test results taken from ChEMBL document CHEMBL4406880, “Design, synthesis, and bioactivity of dihydropyrimidine derivatives as kinesin spindle protein inhibitors” (Bioorg Med Chem, 2019).

What was measured:
Assay type in all cases: functional
[1] = test system: NCI/ADR-RES; assay: Growth inhibition of human NCI/ADR-RES cells assessed as cell viability at 1 uM incubated for 48 hrs by sulforhodamine B assay; details: read-out: Activity
[2] = test system: K562; assay: Growth inhibition of human K562 cells assessed as cell viability at 0.001 uM incubated for 48 hrs by sulforhodamine B assay relative to control; details: K562, 48 h, read-out: Activity
[3] = test system: UACC-257; assay: Growth inhibition of human UACC257 cells incubated for 48 hrs by sulforhodamine B assay; details: UACC-257, 48 h
Procedure, shortened: (§1)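 NCI-60 five-dose SRB assay. Cells were exposed for 48 h to tenfold dilutions of 0.01, 0.1, 1, 10 and 100 µM, in RPMI 1640 with 5% FBS. Plates fixed with TCA at the time of drug addition served as the time-zero reference. GI50 is the concentration giving a 50% reduction in net growth. TGI is total growth inhibition. LC50 is a net 50% loss of the initial cells.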

[4] = test system: EKVX; assay: Growth inhibition of human EKVX cells assessed as cell viability at 0.1 uM incubated for 48 hrs by sulforhodamine B assay; details: read-out: Activity
[5] = test system: NCI-H522; assay: Growth inhibition of human NCI-H522 cells incubated for 48 hrs by sulforhodamine B assay; details: NCI-H522, 48 h
Procedure, shortened: (§2)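 NCI-60 five-dose SRB assay in RPMI 1640 with 5% FBS, 37 °C, 5% CO2. Compound given at five tenfold dilutions, 0.01–100 µM, for 48 h. Adherent cells fixed with TCA, suspension cells with 16% final TCA. Bound SRB read at 515 nm and growth calculated against time-zero and untreated controls. GI50 taken from dose–response curves as the concentration giving a 50% decrease in net cell growth.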

[6] = test system: M14; assay: Growth inhibition of human M14 cells incubated for 48 hrs by sulforhodamine B assay; details: M14, 48 h; procedure, shortened: as §2
[7] = test system: SNB-19; assay: Growth inhibition of human SNB19 cells assessed as cell viability at 1 uM incubated for 48 hrs by sulforhodamine B assay; details: SNB-19, 48 h, read-out: Activity
[8] = test system: T47D; assay: Growth inhibition of human T47D cells incubated for 48 hrs by sulforhodamine B assay; procedure, shortened: as §1
[9] = test system: SN12C; assay: Growth inhibition of human SN12C cells assessed as cell viability at 1 uM incubated for 48 hrs by sulforhodamine B assay; details: read-out: Activity
[10] = test system: A498; assay: Growth inhibition of human A498 cells assessed as cell viability at 0.001 uM incubated for 48 hrs by sulforhodamine B assay relative to control; details: A498, 48 h, read-out: Activity
[11] = test system: HL-60(TB); assay: Growth inhibition of human HL-60(TB) cells incubated for 48 hrs by sulforhodamine B assay; details: HL-60, 48 h
Procedure, shortened: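 NCI-60 five-dose assay, SRB end-point, same culture conditions. Compound is tested at tenfold dilutions of 0.01, 0.1, 1, 10 and 100 µM for 48 h at 37 °C, with DMSO/PBS vehicle controls. Percentage growth at each concentration is taken against untreated cells and a time-zero plate. GI50 is 50% net growth decrease, TGI is total growth inhibition, and LC50 is 50% loss of initial cells.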

[12] = test system: Malme-3M; assay: Growth inhibition of human MALME-3M cells assessed as cell viability at 0.1 uM incubated for 48 hrs by sulforhodamine B assay; details: read-out: Activity
[13] = test system: MDA-MB-231; assay: Growth inhibition of human MDA-MB-231 cells incubated for 48 hrs by sulforhodamine B assay; details: MDA-MB-231, 48 h; procedure, shortened: as §2
[14] = test system: HT-29; assay: Growth inhibition of human HT-29 cells assessed as cell viability at 1 uM incubated for 48 hrs by sulforhodamine B assay; details: HT-29, 48 h, read-out: Activity
[15] = test system: ACHN; assay: Growth inhibition of human ACHN cells assessed as cell viability at 100 uM incubated for 48 hrs by sulforhodamine B assay; details: read-out: Activity
Procedure, shortened: (§3)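 NCI-60 five-dose mode: five tenfold dilutions (0.01, 0.1, 1, 10, 100 µM) are applied for 48 h to cells in RPMI 1640 with 5% FBS at 37 °C. Endpoint is TCA fixation with sulforhodamine B read at 515 nm. % growth comes from the 0 h and control absorbances. GI50 is the concentration giving a 50% reduction in net cell growth.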

[16] = test system: SNB-75; assay: Induction of apoptosis in human SNB75 cells assessed as early apoptotic cells at 2 uM incubated for 24 hrs by annexin V FITC and propidium iodide based flow cytometry (reference value: 0.82 %)
[17] = test system: SW-620; assay: Growth inhibition of human SW620 cells assessed as cell viability at 1 uM incubated for 48 hrs by sulforhodamine B assay; details: SW-620, 48 h, read-out: Activity
[18] = test system: Malme-3M; assay: Growth inhibition of human MALME-3M cells incubated for 48 hrs by sulforhodamine B assay; procedure, shortened: as §2
[19] = test system: SF-268; assay: Growth inhibition of human SF268 cells assessed as cell viability at 100 uM incubated for 48 hrs by sulforhodamine B assay; details: SF-268, 48 h, read-out: Activity
[20] = test system: SW-620; assay: Growth inhibition of human SW620 cells assessed as cell viability at 100 uM incubated for 48 hrs by sulforhodamine B assay; details: SW-620, 48 h, read-out: Activity
[21] = test system: LOX IMVI; assay: Growth inhibition of human LOXIMVI cells assessed as cell viability at 1 uM incubated for 48 hrs by sulforhodamine B assay; details: read-out: Activity
[22] = test system: CCRF-CEM; assay: Growth inhibition of human CCRF-CEM cells incubated for 48 hrs by sulforhodamine B assay; procedure, shortened: as §3
[23] = test system: NCI/ADR-RES; assay: Growth inhibition of human NCI/ADR-RES cells assessed as cell viability at 0.001 uM incubated for 48 hrs by sulforhodamine B assay relative to control; details: read-out: Activity
[24] = read-out: LC50 (the source's name)
[25] = read-out: pLC50 (the source's name) (converted)

CC1=C(C(=O)OCc2ccccc2)C(c2ccc3c(c2)OCO3)n2c(nc3ccccc32)N1 (racemic)
viability at 1 µM [1]: 17%
viability at 0.001 µM [2]: 93%
GI50 ([3]; read-out: GI50): 0.98 µM
LC50 (concentration killing 50% of the initial cells) ([3]; read-out: LC50): > 100 µM
TGI ([3]; read-out: TGI): > 100 µM
GI50 ([3]; read-out: pGI50 (converted)): 0.977 µM
LC50 (concentration killing 50% of the initial cells) ([3]; read-out: pLC50 (converted)): > 100 µM
TGI ([3]; read-out: pTGI): > 100 µM
viability at 0.1 µM [4]: 95%
GI50 ([5]; read-out: GI50): 0.14 µM
CC50 [5, 24]: > 100 µM
TGI ([5]; read-out: TGI): 33.2 µM
GI50 ([5]; read-out: pGI50 (converted)): 0.135 µM
CC50 [5, 25]: > 100 µM
TGI ([5]; read-out: pTGI (converted)): 33.1 µM
GI50 ([6]; read-out: GI50): 0.46 µM
LC50 (50% net cell kill) ([6]; read-out: LC50): > 100 µM
TGI ([6]; read-out: TGI): > 100 µM
GI50 ([6]; read-out: pGI50 (converted)): 0.468 µM
LC50 (50% net cell kill) ([6]; read-out: pLC50 (converted)): > 100 µM
TGI ([6]; read-out: pTGI): > 100 µM
viability at 1 µM [7]: 35%
GI50 ([8]; read-out: GI50): 0.48 µM
CC50 [8, 24]: > 100 µM
TGI ([8]; read-out: TGI): > 100 µM
GI50 ([8]; read-out: pGI50 (converted)): 0.479 µM
CC50 [8, 25]: > 100 µM
TGI ([8]; read-out: pTGI): > 100 µM
viability at 1 µM [9]: 42%
viability at 0.001 µM [10]: 81%
GI50 ([11]; read-out: GI50): 0.34 µM
CC50 [11, 24]: > 100 µM
TGI ([11]; read-out: TGI): > 100 µM
GI50 ([11]; read-out: pGI50 (converted)): 0.339 µM
CC50 [11, 25]: > 100 µM
TGI ([11]; read-out: pTGI): > 100 µM
viability at 0.1 µM [12]: 87%
GI50 ([13]; read-out: GI50): 85.7 µM
CC50 [13, 24]: > 100 µM
TGI ([13]; read-out: TGI): > 100 µM
GI50 ([13]; read-out: pGI50 (converted)): 85.1 µM
CC50 [13, 25]: > 100 µM
TGI ([13]; read-out: pTGI): > 100 µM
viability at 1 µM [14]: 8%
viability at 100 µM [15]: 35%
Activity [16]: 7.65%
viability at 1 µM [17]: 23%
GI50 ([18]; read-out: GI50): 0.44 µM
LC50 ([18]; read-out: LC50): > 100 µM
TGI ([18]; read-out: TGI): > 100 µM
GI50 ([18]; read-out: pGI50 (converted)): 0.437 µM
LC50 ([18]; read-out: pLC50 (converted)): > 100 µM
TGI ([18]; read-out: pTGI): > 100 µM
viability at 100 µM [19]: 9%
viability at 100 µM [20]: 6%
viability at 1 µM [21]: 35%
GI50 ([22]; read-out: GI50): 0.41 µM
CC50 [22, 24]: > 100 µM
TGI ([22]; read-out: TGI): > 100 µM
GI50 ([22]; read-out: pGI50 (converted)): 0.407 µM
CC50 [22, 25]: > 100 µM
TGI ([22]; read-out: pTGI): > 100 µM
viability at 0.001 µM [23]: 93%
